{
  "source": "ChEMBL document CHEMBL4014308",
  "about": "“Amphiphilic Tobramycin-Lysine Conjugates Sensitize Multidrug Resistant Gram-Negative Bacteria to Rifampicin and Minocycline” (J Med Chem, 2017)",
  "format_in_all_cases": "functional",
  "key": {"[1]": {"test_system": "Staphylococcus epidermidis", "test": "Antibacterial activity against methicillin-resistant Staphylococcus epidermidis isolate CAN-ICU 61589 after 18 hrs by microtiter dilution assay", "details": "isolate CAN-ICU 61589, 18 h", "in_short": "(§1)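 Broth microdilution following CLSI guidelines. An overnight culture was adjusted to 0.5 McFarland in saline, then diluted 1:50 in Mueller-Hinton broth. This inoculum was added in equal volume to 2-fold serial dilutions of agent in MHB and incubated 18 h at 37 °C. MIC was the lowest concentration with no visible growth.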"}, "Escherichia coli [2]": {"test_system": "Escherichia coli", "test": "Antibacterial activity against gentamicin-resistant Escherichia coli isolate CAN-ICU 61714 after 18 hrs by microtiter dilution assay", "details": "isolate CAN-ICU 61714, 18 h", "in_short": "as §1"}, "Escherichia coli [3]": {"test_system": "Escherichia coli", "test": "Antibacterial activity against amikacin-resistant Escherichia coli isolate CAN-ICU 63074 after 18 hrs by microtiter dilution assay", "details": "isolate CAN-ICU 63074, 18 h", "in_short": "as §1"}, "Pseudomonas aeruginosa [4]": {"test_system": "Pseudomonas aeruginosa", "test": "Antibacterial activity against Pseudomonas aeruginosa PAO1 after 18 hrs by microtiter dilution assay", "in_short": "as §1"}, "Pseudomonas aeruginosa [5]": {"test_system": "Pseudomonas aeruginosa", "test": "Antibacterial activity against multidrug/extremely drug-resistant/colistin-susceptible Pseudomonas aeruginosa isolate 100036 after 18 hrs by microtiter dilution assay", "details": "isolate 100036, 18 h", "in_short": "as §1"}, "Pseudomonas aeruginosa [6]": {"test_system": "Pseudomonas aeruginosa", "test": "Antibacterial activity against multidrug/extremely drug-resistant/colistin-susceptible Pseudomonas aeruginosa isolate 101885 after 18 hrs by microtiter dilution assay", "details": "isolate 101885, 18 h", "in_short": "as §1"}, "Pseudomonas aeruginosa [7]": {"test_system": "Pseudomonas aeruginosa", "test": "Antibacterial activity against multidrug/extremely drug-resistant/colistin-susceptible Pseudomonas aeruginosa isolate P259-96918 after 18 hrs by microtiter dilution assay", "details": "isolate P259-96918, 18 h", "in_short": "as §1"}, "Pseudomonas aeruginosa [8]": {"test_system": "Pseudomonas aeruginosa", "test": "Antibacterial activity against multidrug/extremely drug-resistant/colistin-susceptible Pseudomonas aeruginosa isolate P262-101856 after 18 hrs by microtiter dilution assay", "details": "isolate P262-101856, 18 h", "in_short": "as §1"}, "Pseudomonas aeruginosa [9]": {"test_system": "Pseudomonas aeruginosa", "test": "Antibacterial activity against multidrug/extremely drug-resistant/colistin-susceptible Pseudomonas aeruginosa isolate P264-104354 after 18 hrs by microtiter dilution assay", "details": "isolate P264-104354, 18 h", "in_short": "as §1"}, "Pseudomonas aeruginosa [10]": {"test_system": "Pseudomonas aeruginosa", "test": "Antibacterial activity against multidrug/extremely drug-resistant/colistin-resistant Pseudomonas aeruginosa isolate 91433 after 18 hrs by microtiter dilution assay", "details": "isolate 91433, 18 h", "in_short": "as §1"}, "Pseudomonas aeruginosa [11]": {"test_system": "Pseudomonas aeruginosa", "test": "Antibacterial activity against multidrug/extremely drug-resistant/colistin-resistant Pseudomonas aeruginosa isolate 101243 after 18 hrs by microtiter dilution assay", "details": "isolate 101243, 18 h", "in_short": "as §1"}},
  "data": [
    {"compound": "Cc1nnc(SCC2=C(C(=O)O)N3C(=O)[C@@H](NC(=O)Cn4cnnn4)[C@H]3SC2)s1", "note": "[CEFAZOLIN]", "values": [
      {"measurement": "MIC", "setting": "[1]", "result": "> 32", "unit": "µg/mL"},
      {"measurement": "MIC", "setting": "Escherichia coli [2]", "result": 32, "unit": "µg/mL"},
      {"measurement": "MIC", "setting": "Escherichia coli [3]", "result": 32, "unit": "µg/mL"}
    ]},
    {"compound": "NCC[C@H](O)C(=O)N[C@@H]1C[C@H](N)[C@@H](O[C@H]2O[C@H](CN)[C@@H](O)[C@H](O)[C@H]2O)[C@H](O)[C@H]1O[C@H]1O[C@H](CO)[C@@H](O)[C@H](N)[C@H]1O", "note": "[AMIKACIN]", "values": [
      {"measurement": "MIC", "setting": "Escherichia coli [3]", "result": 32, "unit": "µg/mL"},
      {"measurement": "MIC", "setting": "Pseudomonas aeruginosa [4]; PAO1, 18 h", "result": 1, "unit": "µg/mL"}
    ]},
    {"compound": "NC[C@H]1O[C@H](O[C@H]2[C@H](O)[C@@H](O[C@H]3O[C@H](CO)[C@@H](O)[C@H](N)[C@H]3O)[C@H](N)C[C@@H]2N)[C@H](O)[C@@H](O)[C@@H]1O", "note": "[KANAMYCIN]", "values": [
      {"measurement": "MIC", "setting": "Pseudomonas aeruginosa [4]; PAO1, 18 h", "result": 64, "unit": "µg/mL"}
    ]},
    {"compound": "C[C@@H](O)[C@H]1C(=O)N2C(C(=O)O)=C(S[C@@H]3CN[C@H](C(=O)N(C)C)C3)[C@H](C)[C@H]12", "note": "[MEROPENEM]", "values": [
      {"measurement": "MIC", "setting": "Pseudomonas aeruginosa [4]; PAO1, 18 h", "result": 0.5, "unit": "µg/mL"}
    ]},
    {"compound": "CN[C@H](CC(C)C)C(=O)N[C@H]1C(=O)N[C@@H](CC(N)=O)C(=O)N[C@H]2C(=O)N[C@H]3C(=O)N[C@H](C(=O)N[C@H](C(=O)O)c4cc(O)cc(O)c4-c4cc3ccc4O)[C@H](O)c3ccc(c(Cl)c3)Oc3cc2cc(c3O[C@@H]2O[C@H](CO)[C@@H](O)[C@H](O)[C@H]2O[C@H]2C[C@](C)(N)[C@H](O)[C@H](C)O2)Oc2ccc(cc2Cl)[C@H]1O", "note": "[VANCOMYCIN]", "values": [
      {"measurement": "MIC", "setting": "Pseudomonas aeruginosa [4]; PAO1, 18 h", "result": "> 1020", "unit": "µg/mL"}
    ]},
    {"compound": "GENTAMICIN", "values": [
      {"measurement": "MIC", "setting": "Pseudomonas aeruginosa [4]", "result": 1, "unit": "µg/mL"}
    ]},
    {"compound": "COc1cc(Cc2cnc(N)nc2N)cc(OC)c1OC", "note": "[TRIMETHOPRIM]", "values": [
      {"measurement": "MIC", "setting": "Pseudomonas aeruginosa [4]; PAO1, 18 h", "result": 256, "unit": "µg/mL"},
      {"measurement": "MIC", "setting": "Pseudomonas aeruginosa [5]", "result": 256, "unit": "µg/mL"},
      {"measurement": "MIC", "setting": "Pseudomonas aeruginosa [6]", "result": "> 512", "unit": "µg/mL"},
      {"measurement": "MIC", "setting": "Pseudomonas aeruginosa [7]", "result": 512, "unit": "µg/mL"},
      {"measurement": "MIC", "setting": "Pseudomonas aeruginosa [8]", "result": "> 1020", "unit": "µg/mL"},
      {"measurement": "MIC", "setting": "Pseudomonas aeruginosa [9]", "result": 256, "unit": "µg/mL"},
      {"measurement": "MIC", "setting": "Pseudomonas aeruginosa [10]", "result": 512, "unit": "µg/mL"},
      {"measurement": "MIC", "setting": "Pseudomonas aeruginosa [11]", "result": 1020, "unit": "µg/mL"}
    ]},
    {"compound": "COc1c(N2C[C@@H]3CCCN[C@@H]3C2)c(F)cc2c(=O)c(C(=O)O)cn(C3CC3)c12", "note": "[MOXIFLOXACIN]", "values": [
      {"measurement": "MIC", "setting": "Pseudomonas aeruginosa [4]; PAO1, 18 h", "result": 1, "unit": "µg/mL"},
      {"measurement": "MIC", "setting": "Pseudomonas aeruginosa [5]", "result": 128, "unit": "µg/mL"},
      {"measurement": "MIC", "setting": "Pseudomonas aeruginosa [6]", "result": 64, "unit": "µg/mL"},
      {"measurement": "MIC", "setting": "Pseudomonas aeruginosa [7]", "result": 512, "unit": "µg/mL"},
      {"measurement": "MIC", "setting": "Pseudomonas aeruginosa [8]", "result": 128, "unit": "µg/mL"},
      {"measurement": "MIC", "setting": "Pseudomonas aeruginosa [9]", "result": 128, "unit": "µg/mL"},
      {"measurement": "MIC", "setting": "Pseudomonas aeruginosa [10]", "result": 8, "unit": "µg/mL"},
      {"measurement": "MIC", "setting": "Pseudomonas aeruginosa [11]", "result": 4, "unit": "µg/mL"}
    ]}
  ]
}
